Data from ChEMBL document CHEMBL1142384, “Gamma-carboline derivatives with anti-bovine viral diarrhea virus (BVDV) activity” (Bioorg Med Chem, 2008).

Tests used:
[1] = Cytotoxicity against mock-infected MDBK cells by LDH method; type: cell-based, Bos taurus; details: cattle
In short: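 Mock-infected MDBK cells (1 × 10^4 cells/well) incubated at 37 °C with various compound concentrations for 3 days. Viability measured by the LDH method.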

[2] = test system: Bovine viral diarrhea virus 1; test: Antiviral activity against BVDV infected in MDBK cells assessed as reduction in viral induced cell destruction by MTT assay; type: functional, organism-based; details: Bovine viral diarrhea virus isolates and strains
In short: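 BVDV (Nose strain) infected MDBK cells (1 × 10^4 cells/well) at multiplicity of infection 0.01. Cells incubated at 37 °C with various compound concentrations for 3 days. Viability of infected cells read by MTT.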

[3] = Selectivity index, ratio of CC50 for MDBK cells to EC50 for BVDV infected in MDBK cells; type: functional
In short: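 MDBK cells (1 × 10^4/well) were infected with BVDV Nose strain at MOI 0.01, or mock-infected, and held at 37 °C with various compound concentrations for 3 days. EC50 was taken from the reduction of virus-induced cell destruction, measured as MTT viability of infected cells. CC50 was taken from the reduction of viable cell number, measured by LDH in mock-infected cells. SI = CC50/EC50.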

HL-60 = test: Growth inhibition of human HL60 cells; type: functional, cell-based

In the case of `c1ccc2c(c1)[nH]c1cccnc12`, the CC50 [1] is reported as over 100 µM and the EC50 [2] is reported as over 100 µM.
With `c1ccc2c(c1)[nH]c1ccccc12` [CARBAZOLE] the CC50 [1] was over 100 µM and the EC50 [2] was 64 µM.
With `Cc1cncc2c1[nH]c1ccccc12` the CC50 [1] was 21 µM, the “Ratio CC50/EC50” value [3] was 38.2 and the EC50 [2] was 0.55 µM.
In the case of `CCCn1c2ccccc2c2cnccc21`, the CC50 [1] is reported as 26 µM and the EC50 [2] is reported as 8.2 µM.
Work on `CC(C)n1c2ccccc2c2cnccc21` yielded a CC50 [1] of 30 µM and an EC50 [2] of 11 µM.
In the case of `Cc1cc2[nH]c3ccccc3c2cn1`, the CC50 [1] is reported as 70 µM, the “Ratio CC50/EC50” value [3] is reported as 31.8 and the EC50 [2] is reported as 2.2 µM.
With `Cn1ccc2nc3ccccc3c-2c1` the CC50 [1] was 65 µM, the “Ratio CC50/EC50” value [3] was 15.1 and the EC50 [2] was 4.3 µM.
In the case of `CCCCCCn1c2ccccc2c2cnccc21`, the CC50 [1] is reported as 7.4 µM and the EC50 [2] is reported as over 7.4 µM.
With `Cn1c2ccccc2c2cnccc21` the CC50 [1] was 29 µM, the “Ratio CC50/EC50” value [3] was 111.5 and the EC50 [2] was 0.26 µM.
`c1ccc2c(c1)oc1ccccc12` [DIBENZOFURAN] showed a CC50 [1] of over 100 µM and an EC50 [2] of 58 µM.
For `c1ccc2c(c1)[nH]c1cnccc12` [NORHARMANE], the CC50 [1] was 78 µM and the EC50 [2] was 8.8 µM.
`CCN(CC)CCn1c2ccccc2c2cnccc21` gave a CC50 [1] of 10 µM and an EC50 [2] of 8.9 µM.
With `c1ccc2c(c1)Cc1ccccc1-2` [FLUORENE] the CC50 [1] was over 100 µM and the EC50 [2] was 71 µM.
`CCCCn1c2ccccc2c2cnccc21` gave a CC50 [1] of 14 µM and an EC50 [2] of 9.2 µM.
In the case of `c1ccc2c(c1)[nH]c1ncccc12`, the CC50 [1] is reported as over 100 µM and the EC50 [2] is reported as 93 µM.
In the case of `Cc1ccc2[nH]c3ccncc3c2c1`, the CC50 [1] is reported as 12 µM, the “Ratio CC50/EC50” value [3] is reported as 4 and the EC50 [2] is reported as 3 µM.
With `Cc1cccc2c1[nH]c1ccncc12` the CC50 [1] was 24 µM, the “Ratio CC50/EC50” value [3] was 14.1 and the EC50 [2] was 1.7 µM.
With `Cc1ccc2c(c1)[nH]c1ccncc12` the CC50 [1] was 24 µM, the “Ratio CC50/EC50” value [3] was 21.8 and the EC50 [2] was 1.1 µM.
With `Cc1nccc2[nH]c3ccccc3c12` the CC50 [1] was 9.7 µM, the “Ratio CC50/EC50” value [3] was 16.7 and the IC50 (HL-60) was 15.3 µM. It also gave an EC50 [2] of 0.58 µM.
In the case of `Cc1cccc2[nH]c3ccncc3c12`, the CC50 [1] is reported as 16 µM, the “Ratio CC50/EC50” value [3] is reported as 13.3 and the EC50 [2] is reported as 1.2 µM.
`c1ccc(Cn2c3ccccc3c3cnccc32)cc1` gave a CC50 [1] of 11 µM and an EC50 [2] of 8.7 µM.
In the case of `c1ccc2c(c1)[nH]c1ccncc12`, the CC50 [1] is reported as 40 µM, the IC50 (HL-60) is reported as 11.4 µM and the EC50 [2] is reported as 2 µM.
`CCn1c2ccccc2c2cnccc21` showed a CC50 [1] of 29 µM and an EC50 [2] of 2 µM.
